Assay results pooled from the literature.
MAP2K4: Dual specificity mitogen-activated protein kinase kinase 4 (MAP2K4, Homo sapiens, UniProt P45985)
ESR2: Estrogen receptor beta (ESR2, Homo sapiens, UniProt Q92731)

With `Nc1ncc(-c2nc(N3CCOCC3)nc(N3CCOCC3)n2)c(C(F)F)n1` the remaining binding was 66% (Serine/threonine-protein kinase 38 (STK38, Homo sapiens, UniProt Q15208); binding, competition with immobilised ligand; 10 µM).
The inhibition of `COc1cc(Nc2ncc(F)c(Nc3ccc4c(n3)NC(=O)C(C)(C)O4)n2)cc(OC)c1OC` is reported as 85% (MAP2K4; binding, competition with immobilised ligand; 10 µM).
`Cc1nn(C)cc1-c1nc2c(N3CCN(Cc4ccc(Cl)cc4)CC3)c(Cl)cnc2[nH]1` has a remaining binding of 80% (Phosphatidylinositol 5-phosphate 4-kinase type-2 gamma (PIP4K2C, Homo sapiens, UniProt Q8TBX8); binding, competition with immobilised ligand; 1 µM).
`C[C@H](C(=O)N[C@H]1COc2ccccc2[C@@H]1S(C)(=O)=O)c1ccc(F)cc1` gave an inhibition of 3% (ESR2; enzyme activity, inhibitor; 10 µM).
The inhibition of `O=C(Nc1cccnn1)N1CCN([C@@H]2CCOc3cc(C(F)(F)F)ccc32)CC1` is reported as 3% (Neprilysin (MME, Homo sapiens, UniProt P08473); enzyme activity, inhibitor; 20 µM).
`CCN(CC)CCCC[C@H](NC(=O)[C@H](CC(C)C)NC(=O)[C@H](C)NC(=O)[C@H](Cc1ccccc1)NC(=O)c1ccc(C(C)(C)C)cc1)C(=O)N[C@@H](CO)C(=O)OC` gave a ΔTm of -0.23 °C (Bromodomain adjacent to zinc finger domain protein 2A, bromodomain (BAZ2A, Homo sapiens, UniProt Q9UIF9); thermal stability, DSF; 25 µM).
The inhibition of `Cc1ncc(C)n2nc(/C=C/c3nc(N4CCCC4)cc(N4CCOCC4)n3)nc12` is reported as 10% (Nitric oxide synthase, inducible (Nos2, Mus musculus, UniProt P29477); enzyme activity, inhibitor; 10 µM).
For `COc1ncccc1-c1cnn2ccc(N3CCN(C(=O)OC(C)C)CC3)nc12`, the remaining binding was 100% (MAP2K4; binding, competition with immobilised ligand; 1 µM).
For `C#Cc1n[nH]c2c(-c3cn([C@@H](C)c4ccccc4)c(=O)[nH]c3=O)cc(F)cc12`, the inhibition was -3% (Tyrosine-protein kinase JAK2 (JAK2, Homo sapiens, UniProt O60674); enzyme activity, inhibitor; 0.1 µM).
`Cc1sc2c(c1C)C(c1ccc(Cl)cc1)=N[C@@H](CC(=O)OC(C)(C)C)c1nnc(C)n1-2` has a ΔTm of -0.92 °C (Stimulator of interferon genes protein (STING1, Homo sapiens, UniProt Q86WV6, H232R); thermal stability, DSF; 100 µM).
The inhibition of `c1ccc(C(NCCNC(c2ccccc2)c2ccccc2)c2ccccc2)cc1` is reported as 14% (ESR2; enzyme activity, inhibitor; 10 µM).
For `C#Cc1n[nH]c2c(-c3cn([C@@H](C)c4ccccn4)c(=O)[nH]c3=O)cc(F)cc12`, the inhibition was 4.5% (Proto-oncogene tyrosine-protein kinase receptor Ret (RET, Homo sapiens, UniProt P07949, V804L); enzyme activity, inhibitor; 0.1 µM).
